Source: PubChem BioAssay (several laboratories)
Vif inh: HIV Vif self-association inhibitors, primary screen, imaging, HEK293T, single point; 0.35% of 340,000 active; inhibition, % at 7.49 µM; HEK293T cells, Vif self-association by quenched fluorescence, 24 h; in the data active = inhibition above about 50%, passing the limit was not always enough; inconclusive = no clear call, values can overlap the other calls; inactive = below about 31%
NPR2 activator: human GC-B receptor activators, primary screen, HEK293 GC-B cells, cGMP TR-FRET, EC30 CNP | 0% at EC30 CNP, 100% saturating CNP | activation, % at 10 µM | 0.11% of 370,000 active | AID 1920062, 2024;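 active = activation at 10 µM reaching about 35% in either raw or pattern-adjusted values, limit read from the data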
N-glyco inh: increase of ERlucT glycosylation luciferase signal, primary screen, N-linked glycosylation inhibitor project, D54 ERlucT cells, luminescence, set 2 | D54 ERlucT glycosylation luciferase reporter, 24 h; percent of 100 nM tunicamycin response | reporter increase, % at 12.5 µM | 0.23% of 360,000 active;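 active = mean luciferase reporter signal, scaled so untreated is 0 and the glycosylation-blocking control 100, at or above a set limit in every replicate; inconclusive = mean reaches the limit but not every replicate does; inactive = mean below the limit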;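 note: luciferase carries N-glycosylation sites so blocking glycosylation raises the light; 0% = median of neutral control wells and 100% = median of 100 nM tunicamycin wells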
Xi reactivation: activators of inactive X chromosome reactivation, primary screen, imaging, XiGFP fibroblasts, GFP high-content imaging, set 2; XiGFP mouse fibroblasts, % GFP-positive cells imaging, 3 d; cells co-treated with 5-aza-dC sensitizer; scaled so ellipticine positive control = 100%; activation, % at 7.58 µM; 0.055% of 360,000 active; AID 743238, 2013;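 active = mean normalized replicate activation at least 10% and every replicate at or above 10%; inconclusive = only one of the two criteria met; inactive = mean below 10% and not all replicates reach 10%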;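 note: 0% = median of on-plate neutral control wells and 100% = ellipticine 6 µM median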
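assay system = SV40-immortalized XiGFP fibroblast cells, line 68-5-11 | buffer or medium = DMEM plus 5-aza-dC sensitizer | doses = single-point pinned compound dosing | times = 3-day compound exposure, then 15 min fixation at room temperature | benchmarks = positive control ellipticine, 6 µM final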
NPR1 activator: GC-A stimulated cGMP production enhancers – HEK293 GC-A cells, cGMP TR-FRET, EC30 ANP, primary screen; 0.14% of 370,000 active; AID 1671463, 2021; 0% at EC30 ANP, 100% saturating ANP; activation, % at 10 µM; in the data active = activation above about 40%
CaV13 ICDI inh: Primary screen for inhibitors of IQ motif and Ca2+-dependent inactivation inhibitor domain binding in CACNA1D, Förster resonance energy transfer in living cells, …; 0.098% of 340,000 active; inhibition, % at 12.3 µM; HEK cells, CFP/YFP FRET ICDI-IQ, plate reader, 10 min; percent FRET-ratio fall versus neutral wells;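 active = mean replicate inhibition of at least 30% and at least 1% of replicates passing that level; inconclusive = only one of the two criteria is met; inactive = neither criterion is met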;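 note: 0% = median of the neutral control wells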
Active calls of the source: *; ? = inconclusive; . = not tested or not shown; + = active, no number. Shown are actives, neighbours in structure and some others; about 0.7% of the full set was active somewhere.

SMILES | Vif inh | NPR2 activator | N-glyco inh | Xi reactivation | NPR1 activator | CaV13 ICDI inh
CCN1C(=O)/C(=C/c2ccc(N3CCCC3)cc2)NC1=S | 61.3* | 24.0 | 0.3 | 1.9 | 20.6 | -15.4
CN(Cc1ccccc1)C(=O)C1CCN(S(=O)(=O)c2ccc3nc4c(c(C(=O)O)c3c2)CCCC4)CC1 | 68.9* | -0.1 | -0.7 | 0.2 | -6.5 | -2.4
O=C(NC1CCCc2ccccc21)c1ccccc1Br (stereo not drawn) | 59.9* | 2.5 | -1.1 | . | 2.6 | -8.7
CCC(=O)Nc1ccc2c(c1)C(=O)N(C)[C@H]1CC[C@H](CC(=O)NCCc3ccncc3)O[C@@H]1CO2 | . | . | . | 0.0 | . | .
O=C1OCCC1Sc1nc(-c2ccccc2)cs1 (stereo not drawn) | 16.3 | 11.6 | 2.0 | . | 72.5* | -1.3
Cc1cc(C(=O)Nc2cccc3c2O[C@@H](CN(C)Cc2ccc(C(=O)Nc4ccccc4N)cc2)[C@@H](C)CN([C@@H](C)CO)C3=O)n(C)n1 | . | . | . | -0.5 | . | .
COc1ccccc1NC(=O)COC(=O)c1ccccc1OCC(=O)Nc1ccc(SC(F)F)cc1 | 2.0 | -3.0 | 1.2 | 0.1 | 1.7 | -4.0
Nc1cccc(C(=O)OCC(=O)Nc2cccc3c2C(=O)c2ccccc2C3=O)c1 | 19.7 | -4.7 | 4.5 | -0.1 | -4.9 | -2.7
CO[C@@H]1CN(C)C(=O)c2cc(NS(C)(=O)=O)ccc2OC[C@@H](C)N(C(=O)C2CCCCC2)C[C@H]1C | . | . | . | -0.2 | . | .
C[C@H]1CN([C@@H](C)CO)C(=O)c2cccc(NS(=O)(=O)c3cn(C)cn3)c2O[C@H]1CN(C)C | . | . | . | 0.9 | . | .
Cc1cc(C)nc(SCC(=O)Nc2ccc(S(=O)(=O)Nc3onc(C)c3C)cc2)n1 | 11.8 | -9.9 | 1.9 | 0.0 | -1.6 | 80.0*
COc1ccc(NC(=O)N[C@@H]2CC[C@@H](CCn3cc(-c4ccccc4)nn3)O[C@H]2CO)cc1 | . | . | . | 0.2 | . | .
CCCCn1c(=O)[nH]c(=O)c2c1nc(-c1ccc(OCCC)c(OCC)c1)n2C | 0.9 | -4.6 | -0.2 | 0.0 | -2.7 | 5.6
CC(NC(=O)CSc1nc2c(c(C(F)(F)F)n1)CCc1ccccc1-2)c1ccccc1 (stereo not drawn) | 63.0* | 3.0 | -6.3 | . | -1.4 | -3.9
N#Cc1c(NCCCO)nc(NCc2ccccc2)c2c1CCN(Cc1ccccc1)C2 | 1.6 | 0.9 | 0.6 | . | 10.2 | 32.1*
CNC[C@@H]1Oc2c(NC(=O)Nc3ccc(F)cc3)cccc2C(=O)N([C@H](C)CO)C[C@H]1C | . | . | . | -1.3 | . | .
Cc1ccc(NC(=O)c2cc(S(=O)(=O)N3CCCCC3)ccc2N2CCOCC2)cc1S(=O)(=O)N(C)C | 51.7* | 1.6 | -3.7 | 0.0 | -5.7 | -17.4
COc1cc(O)c(C(=O)/C=C/c2ccccc2)c(OC)c1 | 8.3 | -4.7 | 41.7* | . | -4.9 | .
C[C@@H](CC#N)CN1CC[C@H](C(C)(C)C)CCC1=O | -0.1 | -2.1 | 4.0 | 0.1 | 1.4 | 33.5*
Cc1cc(/C=C2\NC(=S)N(C)C2=O)ccc1N1CCCC1 | + | -4.8 | -0.5 | 5.0 | 1.2 | -13.5
O=C(NCc1ccccc1)c1ccc(Cl)c(NC2=NC3CS(=O)(=O)CC3S2)c1 (stereo not drawn) | 59.9* | 1.9 | -0.1 | 0.0 | 5.8 | -3.4
COCn1c(-c2ccc(OC)cc2)nc2ccccc21 | 3.8 | 0.1 | -1.8 | . | 6.0 | -4.8
C[C@@H]1CCCCO[C@@H](CN(C)Cc2ccncc2)[C@H](C)CN([C@@H](C)CO)C(=O)c2cc(NC(=O)CCCCCC(=O)Nc3ccccc3N)ccc2O1 | . | . | . | 0.1 | . | .
c1ccc2c(c1)nc(N1CCOCC1)c1c3ccccc3[nH]c21 | 5.8 | -12.0 | 38.9* | . | -13.9 | -7.3
CCc1ccc(N2C(=O)Nc3ccccc3C2(O)C(=O)N2CCN(c3ccccn3)CC2)cc1 (stereo not drawn) | -5.2 | 1.8 | 37.6* | 0.0 | -0.7 | -5.7
CO[C@@H]1CN(C)C(=O)c2ccc(NC(C)=O)cc2OC[C@@H](C)N(C(=O)CN(C)C)C[C@H]1C | . | . | . | -0.2 | . | .
